Measurements from different studies.
Protocols differ between the studies behind these lines.
Matrix: plasma

CC(C)c1nc(N(C)S(C)(=O)=O)nc(-c2ccc(F)cc2)c1/C=C/[C@@H](O)C[C@@H](O)CC(=O)O
AUC(0-t) (human; oral, 20 mg): 48.6 ng·h/mL

COc1cc(N2CCC(N3CCN(C)CC3)CC2)ccc1Nc1ncnc(Nc2ccccc2S(=O)(=O)C(C)C)n1
AUC(0-t) (human; oral, 50 mg, multiple doses, patients): 4640 ng·h/mL

CO[C@@H]1[C@H](OC(=O)N2CC(CCN3CCOCC3)C2)CC[C@]2(CO2)[C@H]1[C@@]1(C)O[C@@H]1CC=C(C)C
AUC(0-t) (human; subcutaneous, 2.4 mg, single dose, healthy volunteers): 8.07 ng·h/mL

O=C(O)C[C@H](O)C[C@H](O)/C=C/c1c(C2CC2)nc2ccccc2c1-c1ccc(F)cc1
AUC(0-t) (human; oral, 2 mg, single dose, fed, healthy volunteers, tablet): 292 ng·h/mL

OC[C@H]1O[C@@H](c2ccc(Cl)c(Cc3ccc(O[C@H]4CCOC4)cc3)c2)[C@H](O)[C@@H](O)[C@@H]1O
AUC(0-t) (human; oral, 10 mg, single dose): 1.63 µM·h

COc1cc2c(cc1OC)CN(CCc1ccc(NC(=O)c3cc(OC)c(OC)cc3NC(=O)c3cnc4ccccc4c3)cc1)CC2
AUC(0-t) (human; intravenous, 1 mg/kg, patients): 5.4 µM·h

C[C@@H](Oc1ccc(S(C)(=O)=O)cc1C(=O)N1C[C@@H]2C[C@]2(c2cc(C(F)(F)F)on2)C1)C(F)(F)F
AUC(0-t) (human; oral, 25 mg, fed, tablet): 11 µM·h

COc1ccc([C@@H]2CN(C(=O)[C@@H](O)CO)C[C@@]2(C)[C@@H](C)O)cc1OC1CN(c2ccc(C)cn2)C1
AUC(0-t) (human; oral, 5 mg, single dose, healthy volunteers): 1590 ng·h/mL

FC(F)(F)c1ccc(CNc2ccc(Cc3c[nH]c4ncc(Cl)cc34)cn2)cn1
AUC(0-t) (human; oral, 800 mg, multiple doses, patients): 22300 ng·h/mL

NS(=O)(=O)c1ccc(NC(=O)Nc2ccc(F)cc2)cc1
AUC(0-t) (human; oral, 500 mg, multiple doses, once daily): 62200 ng·h/mL

COc1ccc(-n2nc(C(N)=O)c3c2C(=O)N(c2ccc(N4CCCCC4=O)cc2)CC3)cc1
AUC(0-t) (male human; oral, 2.5 mg, single dose): 430 ng·h/mL

CC(C)(O)c1ccccc1-c1ccc2[nH]c(/C=C/c3ccc(C(F)(F)F)cc3)nc2c1
AUC(0-t) (male human; oral, 120 mg, single dose, fasted, healthy volunteers): 13100 ng·h/mL

C[C@@H](Nc1cc(F)cc(F)c1)c1cc(C(=O)N(C)C)cc2c(=O)cc(N3CCOCC3)oc12
AUC(0-t) (human; oral, 180 mg, single dose, patients): 6710 ng·h/mL

Cc1nc(NC(=O)N2CCC[C@H]2C(N)=O)sc1-c1ccnc(C(C)(C)C(F)(F)F)c1
AUC(0-t) (human; oral, 350 mg, patients): 27600 ng·h/mL

CC(C)n1cc(C#N)c2cc(-n3cc(C(=O)O)cn3)ccc21
AUC(0-t) (human; oral, 400 mg, single dose, fasted, healthy volunteers): 91500 ng·h/mL

CCNCCCNC/C=C\CNCCCNCC
AUC(0-t) (human; intravenous, 100 mg, patients, infusion): 304 ng·h/mL

CCO[C@H]1CCN(Cc2c(OC)cc(C)c3[nH]ccc23)[C@H](c2ccc(C(=O)O)cc2)C1
AUC(0-t) (human; oral, 100 mg, multiple doses, twice daily, patients): 11900 ng·h/mL

CNC(=O)c1ccccc1Sc1ccc2c(/C=C/c3ccccn3)n[nH]c2c1
AUC(0-t) (human; oral, 5 mg, single dose, fasted, healthy volunteers): 194 ng·h/mL

COCCOc1cnc2ccn([C@H](C)c3nnc4c(F)cc(-c5cnn(C)c5)cn34)c(=O)c2c1
AUC(0-t) (human; oral, 200 mg, multiple doses, once daily, patients): 36900 ng·h/mL

COc1cc2c(Nc3ccc(Br)cc3F)ncnc2cc1OCC1CCN(C)CC1
AUC(0-t) (human; oral, 65 mg/m², multiple doses, patients): 18900 ng·h/mL

CCCCC1=NC2(CCCC2)C(=O)N1Cc1ccc(-c2ccccc2S(=O)(=O)Nc2noc(C)c2C)c(COCC)c1
AUC(0-t) (human; oral, 200 mg, single dose, fed, healthy volunteers, tablet): 50500 ng·h/mL

Nc1cc(C(F)(F)F)c(-c2cc(N3CCOCC3)nc(N3CCOCC3)n2)cn1
AUC(0-t) (human; oral, 25 mg/day, patients): 2060 ng·h/mL

Oc1cc(O)c2c(c1)O[C@@H](c1ccc(O)c(O)c1)[C@@H](O)C2
AUC(0-t) (human; oral, 10 mg, single dose): 4.6 ng·h/mL

C[C@@]1(c2cc(NC(=O)c3ccc(C#N)cn3)ccc2F)C=CSC(N)=N1
AUC(0-t) (human; oral, 10 mg, single dose): 1000 ng·h/mL

COC(=O)N[C@@H](C)CNc1nccc(-c2cn(C(C)C)nc2-c2cc(Cl)cc(NS(C)(=O)=O)c2F)n1
AUC(0-t) (human; oral, 50 mg, single dose): 1900 ng·h/mL

C=CC(=O)N1CCC(Oc2cc3c(Nc4ccc(Cl)c(Cl)c4F)ncnc3cc2OC)CC1
AUC(0-t) (human; oral, 16 mg, single dose, fed): 474 ng·h/mL

O=C(/C=C/c1cccc(S(=O)(=O)Nc2ccccc2)c1)NO
AUC(0-t) (human; intravenous, 1800 mg/m², patients): 54700 ng·h/mL

C#Cc1cccc(Nc2ncnc3cc(OCCOC)c(OCCOC)cc23)c1
AUC(0-t) (human; oral, 50 mg, patients): 12.5 µM·h

CO[C@H]1CC[C@H](N2C(=O)CNc3ncc(-c4ccc(C(C)(C)O)nc4)nc32)CC1
AUC(0-t) (human; oral, 7.5 mg, patients): 319 ng·h/mL
